Legend:
[1] = target: T1, Protein mono-ADP-ribosyltransferase PARP10 (Homo sapiens, UniProt Q53GL7); experiment: Inhibition of human PARP10 catalytic domain assessed as reduction in MARylation of His6-tagged SRPK2 substrate after 60 mins in presence of NAD+ by chemifluorescence assay
T1 sequence (Q53GL7 whole entry): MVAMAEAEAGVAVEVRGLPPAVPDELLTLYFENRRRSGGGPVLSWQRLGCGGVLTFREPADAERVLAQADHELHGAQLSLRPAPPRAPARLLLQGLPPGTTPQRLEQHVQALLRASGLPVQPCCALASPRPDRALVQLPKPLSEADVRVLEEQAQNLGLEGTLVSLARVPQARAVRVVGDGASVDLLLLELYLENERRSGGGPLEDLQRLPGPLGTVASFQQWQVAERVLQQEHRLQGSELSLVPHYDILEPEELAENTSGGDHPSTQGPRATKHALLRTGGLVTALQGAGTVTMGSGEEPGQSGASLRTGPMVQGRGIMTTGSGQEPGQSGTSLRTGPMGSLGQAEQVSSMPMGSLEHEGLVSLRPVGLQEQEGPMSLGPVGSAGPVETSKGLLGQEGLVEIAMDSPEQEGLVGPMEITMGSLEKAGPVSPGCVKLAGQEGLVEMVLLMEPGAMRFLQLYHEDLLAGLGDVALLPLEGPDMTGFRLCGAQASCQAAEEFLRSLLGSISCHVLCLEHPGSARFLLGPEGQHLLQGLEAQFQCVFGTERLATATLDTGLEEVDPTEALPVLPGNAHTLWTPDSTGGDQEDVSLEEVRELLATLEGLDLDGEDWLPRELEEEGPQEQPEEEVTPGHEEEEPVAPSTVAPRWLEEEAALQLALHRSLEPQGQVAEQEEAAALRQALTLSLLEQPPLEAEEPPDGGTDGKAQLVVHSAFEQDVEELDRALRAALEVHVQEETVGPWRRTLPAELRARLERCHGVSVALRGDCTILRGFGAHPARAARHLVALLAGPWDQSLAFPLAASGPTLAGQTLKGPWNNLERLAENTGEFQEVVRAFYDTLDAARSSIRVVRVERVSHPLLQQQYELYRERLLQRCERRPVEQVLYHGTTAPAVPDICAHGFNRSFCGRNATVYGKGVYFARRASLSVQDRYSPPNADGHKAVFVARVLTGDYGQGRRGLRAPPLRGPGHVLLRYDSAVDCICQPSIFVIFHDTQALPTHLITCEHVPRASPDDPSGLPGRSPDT

Homo sapiens [2] = species: Homo sapiens; experiment: Selectivity ratio of IC50 for full length human PARP1 to IC50 for human PARP10 catalytic domain
How it was run: (§1)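 Selectivity ratio is the IC50 for the given PARP divided by the IC50 for PARP10 catalytic domain. IC50s came from the 6-a-NAD+ SRPK2 plate assay or, for cell-expressed PARPs, the immunoprecipitation auto-MARylation assay.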

[3] = target: T2, Protein mono-ADP-ribosyltransferase PARP10 (Homo sapiens) (UniProt Q53GL7); experiment: Inhibition of GFP-tagged human PARP10 expressed in HEK293T cells assessed as reduction in high molecular weight target protein MARylation after 3 hrs by Western blot analysis; format: cell-based
T2 sequence (whole entry): T1 sequence (Q53GL7 whole entry)
How it was run: (§2)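 HEK293T cells transfected with GFP-PARP10 and treated with compound at 1−100 μM for 3 h. A Western blot using an ADP-ribose binding reagent detected PARP10 auto-MARylation and PARP10-mediated MARylation of high molecular weight targets.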

Homo sapiens [4] = species: Homo sapiens; experiment: Selectivity ratio of IC50 for GFP-tagged human PARP12 expressed in HEK293T cells to IC50 for human PARP10 catalytic domain; format: cell-based; how it was run: as §1
Homo sapiens [5] = species: Homo sapiens; experiment: Selectivity ratio of IC50 for human transmembrane domain deficient His-SUMO-tagged PARP16 expressed in Escherichia coli BL21 to IC50 for human PARP10 catalytic domain; how it was run: as §1
Homo sapiens [6] = species: Homo sapiens; experiment: Selectivity ratio of IC50 for human PARP4 BRCT-catalytic domain (1 to 572 residues) to IC50 for human PARP10 catalytic domain; how it was run: as §1
[7] = Inhibition of GFP-tagged human PARP6 short isoform expressed in HEK293T cells assessed as reduction in auto-MARylation after 60 mins in presence of 6-a-NAD+ by chemiluminescent immunoprecipitation assay; format: cell-based
[8] = target: T3, Protein mono-ADP-ribosyltransferase PARP16 (Homo sapiens, UniProt Q8N5Y8); experiment: Inhibition of human transmembrane domain deficient His-SUMO-tagged PARP16 expressed in Escherichia coli BL21 assessed as reduction in MARylation of His6-tagged SRPK2 substrate after 60 mins in presence of 6-a-NAD+ by chemifluorescence assay
T3 sequence (Q8N5Y8 whole entry): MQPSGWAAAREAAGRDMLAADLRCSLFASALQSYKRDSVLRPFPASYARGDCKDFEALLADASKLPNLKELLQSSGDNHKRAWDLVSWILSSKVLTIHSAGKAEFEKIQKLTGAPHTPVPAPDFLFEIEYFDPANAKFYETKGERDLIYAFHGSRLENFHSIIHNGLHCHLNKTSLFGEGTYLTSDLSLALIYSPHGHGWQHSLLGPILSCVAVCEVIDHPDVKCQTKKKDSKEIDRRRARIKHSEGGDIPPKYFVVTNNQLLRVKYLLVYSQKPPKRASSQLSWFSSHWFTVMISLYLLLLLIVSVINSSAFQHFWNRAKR
How it was run: (§3)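 Recombinant enzyme was tested in a 96-well plate assay that monitors MARylation of the substrate SRPK2 with the clickable 6-a-NAD+.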

Homo sapiens [9] = species: Homo sapiens; experiment: Selectivity ratio of IC50 for human PARP7 to IC50 for human PARP10 catalytic domain; how it was run: as §1
[10] = target: T2, Protein mono-ADP-ribosyltransferase PARP10 (Homo sapiens); experiment: Inhibition of human PARP10 catalytic domain assessed as reduction in auto-MARylation at 30 uM after 60 mins in presence of 6-a-NAD+ by chemiluminescent immunoprecipitation assay relative to control
Homo sapiens [11] = species: Homo sapiens; experiment: Selectivity ratio of IC50 for human PARP15 catalytic domain to IC50 for human PARP10 catalytic domain; how it was run: as §1
[12] = target: T4, Protein mono-ADP-ribosyltransferase TIPARP (Homo sapiens, UniProt Q7Z3E1); experiment: Inhibition of human PARP7 assessed as reduction in MARylation of SRPK2 substrate after 60 mins in presence of 6-a-NAD+ by chemifluorescence assay; how it was run: as §3
T4 sequence (Q7Z3E1 whole entry): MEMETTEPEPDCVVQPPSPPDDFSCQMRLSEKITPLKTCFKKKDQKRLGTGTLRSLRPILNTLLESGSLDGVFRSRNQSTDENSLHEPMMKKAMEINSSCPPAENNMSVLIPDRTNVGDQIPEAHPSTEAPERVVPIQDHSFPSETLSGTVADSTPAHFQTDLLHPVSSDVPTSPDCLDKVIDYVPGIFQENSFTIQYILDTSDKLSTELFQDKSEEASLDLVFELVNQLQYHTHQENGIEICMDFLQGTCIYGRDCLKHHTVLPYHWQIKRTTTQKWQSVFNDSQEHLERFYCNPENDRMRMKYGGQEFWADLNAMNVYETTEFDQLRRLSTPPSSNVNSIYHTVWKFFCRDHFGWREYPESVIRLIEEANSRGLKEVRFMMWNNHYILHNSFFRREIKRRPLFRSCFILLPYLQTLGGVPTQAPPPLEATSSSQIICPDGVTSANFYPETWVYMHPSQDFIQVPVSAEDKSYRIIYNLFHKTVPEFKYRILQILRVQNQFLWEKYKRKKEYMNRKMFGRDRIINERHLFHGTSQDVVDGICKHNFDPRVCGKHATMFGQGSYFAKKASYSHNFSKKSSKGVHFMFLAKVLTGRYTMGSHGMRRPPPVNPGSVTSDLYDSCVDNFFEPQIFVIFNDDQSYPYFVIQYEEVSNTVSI

Homo sapiens [13] = species: Homo sapiens; experiment: Selectivity ratio of IC50 for GFP-tagged human PARP6 long isoform expressed in HEK293T cells to IC50 for human PARP10 catalytic domain; format: cell-based; how it was run: as §1
Homo sapiens [14] = species: Homo sapiens; experiment: Selectivity ratio of IC50 for full length human PARP3 to IC50 for human PARP10 catalytic domain; how it was run: as §1
Homo sapiens [15] = species: Homo sapiens; experiment: Selectivity ratio of IC50 for human PARP14 catalytic-WWE domain (1459 to 1801 residues) expressed in Escherichia coli BL21 to IC50 for human PARP10 catalytic domain; how it was run: as §1
Homo sapiens [16] = species: Homo sapiens; experiment: Selectivity ratio of IC50 for GFP-tagged human PARP8 expressed in HEK293T cells to IC50 for human PARP10 catalytic domain; format: cell-based; how it was run: as §1
[17] = Inhibition of GFP-tagged human PARP6 long isoform expressed in HEK293T cells assessed as reduction in auto-MARylation after 60 mins in presence of 6-a-NAD+ by chemiluminescent immunoprecipitation assay; format: cell-based
Homo sapiens [18] = species: Homo sapiens; experiment: Selectivity ratio of IC50 for human PARP5B catalytic domain (1 to 572 residues) to IC50 for human PARP10 catalytic domain; how it was run: as §1
Homo sapiens [19] = species: Homo sapiens; experiment: Selectivity ratio of IC50 for GFP-tagged human PARP6 short isoform expressed in HEK293T cells to IC50 for human PARP10 catalytic domain; format: cell-based; how it was run: as §1
[20] = target: T2, Protein mono-ADP-ribosyltransferase PARP10 (Homo sapiens); experiment: Inhibition of GFP-tagged human PARP10 expressed in HEK293T cells assessed as reduction in auto-MARylation after 3 hrs by Western blot analysis; format: cell-based; how it was run: as §2
[21] = target: Protein mono-ADP-ribosyltransferase PARP4 (Homo sapiens, UniProt Q9UKK3); experiment: Inhibition of human PARP4 BRCT-catalytic domain (1 to 572 residues) assessed as reduction in MARylation of SRPK2 substrate after 60 mins in presence of 6-a-NAD+ by chemifluorescence assay; how it was run: as §3
Sequence of Protein mono-ADP-ribosyltransferase PARP4 (Q9UKK3 whole entry, the tested form may be a part): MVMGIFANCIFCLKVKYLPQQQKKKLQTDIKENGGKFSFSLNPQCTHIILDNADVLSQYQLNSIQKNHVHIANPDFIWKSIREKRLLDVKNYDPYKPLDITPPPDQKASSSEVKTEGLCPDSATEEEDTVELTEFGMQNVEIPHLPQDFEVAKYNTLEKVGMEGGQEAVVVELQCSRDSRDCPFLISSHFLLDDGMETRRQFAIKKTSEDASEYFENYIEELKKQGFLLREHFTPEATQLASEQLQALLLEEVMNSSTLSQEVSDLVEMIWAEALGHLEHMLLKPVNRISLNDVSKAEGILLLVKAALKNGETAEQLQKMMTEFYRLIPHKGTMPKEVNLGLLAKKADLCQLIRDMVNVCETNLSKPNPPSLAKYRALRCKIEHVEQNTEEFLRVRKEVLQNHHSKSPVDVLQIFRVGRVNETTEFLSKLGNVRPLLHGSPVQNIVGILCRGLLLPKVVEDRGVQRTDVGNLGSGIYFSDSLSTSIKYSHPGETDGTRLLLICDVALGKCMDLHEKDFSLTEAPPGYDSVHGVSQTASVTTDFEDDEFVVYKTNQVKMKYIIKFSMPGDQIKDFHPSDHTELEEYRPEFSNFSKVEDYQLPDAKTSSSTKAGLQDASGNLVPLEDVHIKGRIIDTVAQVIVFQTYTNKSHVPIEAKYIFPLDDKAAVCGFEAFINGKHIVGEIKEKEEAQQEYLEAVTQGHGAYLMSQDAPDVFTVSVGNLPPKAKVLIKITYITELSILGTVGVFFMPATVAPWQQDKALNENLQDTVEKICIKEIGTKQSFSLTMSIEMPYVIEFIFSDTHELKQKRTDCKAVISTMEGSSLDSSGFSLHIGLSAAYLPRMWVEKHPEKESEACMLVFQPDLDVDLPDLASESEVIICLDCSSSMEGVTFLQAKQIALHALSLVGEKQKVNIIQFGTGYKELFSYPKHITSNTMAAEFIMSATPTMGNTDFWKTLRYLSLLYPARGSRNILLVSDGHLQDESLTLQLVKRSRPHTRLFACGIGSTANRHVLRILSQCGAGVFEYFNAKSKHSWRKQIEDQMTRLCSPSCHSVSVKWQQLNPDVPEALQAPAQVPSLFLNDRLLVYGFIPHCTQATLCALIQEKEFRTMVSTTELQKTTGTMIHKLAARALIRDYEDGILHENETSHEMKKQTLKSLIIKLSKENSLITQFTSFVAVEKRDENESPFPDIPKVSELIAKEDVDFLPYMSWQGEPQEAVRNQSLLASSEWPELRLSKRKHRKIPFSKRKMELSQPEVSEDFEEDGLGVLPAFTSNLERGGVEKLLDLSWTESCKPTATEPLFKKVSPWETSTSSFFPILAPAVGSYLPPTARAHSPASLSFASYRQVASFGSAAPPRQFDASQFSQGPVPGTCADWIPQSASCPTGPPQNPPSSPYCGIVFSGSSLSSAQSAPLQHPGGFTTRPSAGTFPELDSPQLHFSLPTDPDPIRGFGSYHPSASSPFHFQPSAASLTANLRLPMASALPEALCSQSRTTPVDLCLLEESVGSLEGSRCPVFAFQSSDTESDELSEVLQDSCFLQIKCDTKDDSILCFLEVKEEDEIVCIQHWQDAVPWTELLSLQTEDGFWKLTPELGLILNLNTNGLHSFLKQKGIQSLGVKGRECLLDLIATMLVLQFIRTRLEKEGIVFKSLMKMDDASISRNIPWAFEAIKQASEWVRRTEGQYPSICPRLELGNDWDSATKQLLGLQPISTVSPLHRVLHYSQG

Homo sapiens [22] = species: Homo sapiens; experiment: Selectivity ratio of IC50 for full length human PARP2 to IC50 for human PARP10 catalytic domain; how it was run: as §1
[23] = Aqueous solubility of the compound; format: physicochemical; details: buffer

In the case of `Cc1c(-c2cnc3[nH]ccc3c2)ccc2c1CCNC2=O`, the IC50 [1] is reported as 710 nM.
With `O=C1NCCc2cc(Cc3ccccc3)ccc21` the IC50 [1] was > 50000 nM.
Compound `Cc1c(-c2cccnc2)ccc2c1CCNC2=O` has an IC50 [1] of 2500 nM.
With `Cc1c(-c2cncc(F)c2)ccc2c1CCNC2=O` the IC50 [1] was 2200 nM.
Work on `O=C1NCCc2cc(-c3cccc(F)c3)ccc21` yielded an IC50 [1] of 1400 nM.
Work on `CC(=O)c1cccc(-c2ccc3c(c2)CCNC3=O)c1` yielded an IC50 [1] of 1600 nM.
In the case of `Cc1c(-c2ccnc(C(F)(F)F)c2)ccc2c1CCNC2=O`, the Ratio IC50 (Homo sapiens [2]) is reported as > 37, the inhibition [3] is reported as “Dose-dependent effect” and the Ratio IC50 (Homo sapiens [4]) is reported as > 10. For the same compound, the Ratio IC50 (Homo sapiens [5]) was 2.5, the Ratio IC50 (Homo sapiens [6]) was > 37 and the IC50 [7] was > 30000 nM. It also gave an IC50 [8] of 6700 nM, a Ratio IC50 (Homo sapiens [9]) of 7 and an inhibition [10] of 80%. The Ratio IC50 (Homo sapiens [11]) was 23, the IC50 [12] was 19000 nM and the Ratio IC50 (Homo sapiens [13]) was > 10. The Ratio IC50 (Homo sapiens [14]) was > 37, the IC50 [1] was 1800 nM and the Ratio IC50 (Homo sapiens [15]) was 22. The Ratio IC50 (Homo sapiens [16]) was > 10, the IC50 [17] was > 30000 nM and the Ratio IC50 (Homo sapiens [18]) was > 37. The Ratio IC50 (Homo sapiens [19]) was > 10, the inhibition [20] was “Dose-dependent effect” and the IC50 [21] was > 100000 nM. The Ratio IC50 (Homo sapiens [22]) was > 37.
Compound `Cc1ccc2c(c1)CCNC2=O` has an IC50 [1] of 33100 nM.
With `Cc1c(-c2ccccc2)ccc2c1CCNC2=O` the IC50 [1] was 1600 nM and the solubility [23] was “Insoluble”.
Work on `Cc1c(-c2ccc3[nH]ccc3c2)ccc2c1CCNC2=O` yielded an IC50 [1] of 1100 nM.
Work on `O=C1NCCc2cc(Br)ccc21` yielded an IC50 [1] of 17100 nM.
With `O=C1NCCc2c1cccc2-c1ccccc1` the IC50 [1] was 35000 nM.
With `Cc1c(-c2cncc(C(F)(F)F)c2)ccc2c1CCNC2=O` the IC50 [1] was 2700 nM.
